Experimental data gathered from unrelated publications.
Lines come from different studies, so protocols differ.

SMILES	cell line	test	setting	IC50
COc1cc2c3c(n(CCCn4ccnc4)c(=O)c2cc1OC)-c1nc2c(cc1C3=O)OCO2	HL-60	cell growth or viability, MTS	72 h	> 2 µM
C=C(F)C(=O)N1CCN(c2nc(OC[C@@H]3CCCN3C)nc3c2CCN(c2cccc4cccc(Cl)c24)C3)C[C@@H]1CC#N	Lu-65	cell growth or viability, ATP luminescence	3D culture	0.00188 µM
COc1cc2c3c(n(CCCNCCO)c(=O)c2cc1OC)-c1nc2c(cc1C3=O)OCO2	HL-60	cell growth or viability, MTS	72 h	0.29 µM
CCCOc1ccc(/C=C/c2cc(OC)cc(OC)c2-c2cnnn2C(=O)NCCc2ccccc2)cc1	RAW264.7	NO release, inhibitor, Griess	24 h, LPS-stimulated	10.6 µM
COc1ccc(NC(=O)C2=C(C)NC(C)=C(C(=O)Nc3ccc(OC)cc3OC)C2c2ccc(O)cc2)c(OC)c1	Vero	cell growth or viability, MTT		70.3 µM
COc1cccc2c1C(=O)c1c(O)c3c(c(O)c1C2=O)C[C@@](O)(C(=O)CO)C[C@@H]3O[C@H]1C[C@H](N)[C@H](O)[C@H](C)O1	NCI-H1299	cell growth or viability, MTT	72 h	0.77 µM
COc1cc2c(NC3CCN(CCCC(=O)NCCCCCCCCCCCC(=O)N[C@H](C(=O)N4C[C@H](O)C[C@H]4C(=O)NCc4ccc(-c5scnc5C)cc4)C(C)(C)C)CC3)nc(N3CCC(F)(F)CC3)nc2cc1OCCCN1CCCC1	22Rv1	cell growth or viability, CCK-8	7 days	4.1 µM
COc1cc(NC(=O)c2cccc(C)c2)ccc1S(N)(=O)=O	RAW264.7	cell growth or viability, MTT	48 h	> 100 µM
C#CCOc1ccc(/C=C/c2cc(OC)cc(OC)c2-c2cnnn2C(=O)NCCc2ccccc2)cc1	RAW264.7	NO release, inhibitor, Griess	24 h, LPS-stimulated	11.7 µM
COc1cc(NC(=O)c2ccco2)ccc1S(N)(=O)=O	RAW264.7	cell growth or viability, MTT	48 h	> 100 µM
CC(C)c1ccccc1[C@@H]1CCCN1C1CC2(CCN(c3ccc(C(=O)NS(=O)(=O)c4ccc(NC[C@H]5CC[C@](C)(O)CC5)c([N+](=O)[O-])c4)c(Oc4cnc5[nH]ccc5c4)c3)CC2)C1	Maver1	cell growth or viability, ATP luminescence	48 h	0.00096 µM
Cc1ccc(-c2cc(C(F)(F)F)nn2-c2ccc(S(N)(=O)=O)cc2)cc1	RAW264.7	NO release, inhibitor, Griess	24 h, LPS-stimulated	> 20 µM
COc1cc(NC(=O)C2=C(C)NC(C)=C(C(=O)Nc3cc(OC)c(Cl)cc3OC)C2c2ccc(O)cc2)c(OC)cc1Cl	Vero	cell growth or viability, MTT		51.8 µM
CC#CCOc1ccc(/C=C/c2cc(OC)cc(OC)c2-c2cnnn2C(=O)NCCc2ccccc2)cc1	RAW264.7	NO release, inhibitor, Griess	24 h, LPS-stimulated	6.1 µM
COc1cc(NC(=O)c2ccccc2[N+](=O)[O-])ccc1S(N)(=O)=O	RAW264.7	cell growth or viability, MTT	48 h	> 100 µM
COc1ccc(NC(=O)C2=C(C)NC(C)=C(C(=O)Nc3ccc(OC)cc3OC)C2c2ccccc2)c(OC)c1	Vero	cell growth or viability, MTT		86.5 µM
CC1(C)CCC(CN2CCN(c3ccc(C(=O)NS(=O)(=O)c4ccc(NCC5CCOCC5)c([N+](=O)[O-])c4)c(Oc4cnc5[nH]ccc5c4)c3)CC2)=C(c2ccc(Cl)cc2)C1	HL-60	cell growth or viability, ATP luminescence	48 h	3.04 µM
